Experimental data: ChEMBL document CHEMBL2331117 (J Med Chem, 2013)
pIC50: −log10 of the molar value. In brackets after ≈: the same amount, converted by molar mass.

Legend:
[1] = target: Cytochrome P450 2D6 (Homo sapiens, UniProt P10635); test: Inhibition of CYP2D6 (unknown origin); type: ADME
[2] = Inhibition of mTORC1-mediated phosphorylation of S6 at serine 240/244 in human PC3 cells after 3 hrs by ELISA; type: cell-based; conditions: PC-3, 3 h
[3] = target: Phosphatidylinositol 4,5-bisphosphate 3-kinase catalytic subunit alpha isoform (Homo sapiens, UniProt P42336); test: Inhibition of PI3Kalpha (unknown origin) using PIP2 as substrate after 2 hrs by luminescence assay
[4] = Metabolic stability in mouse liver microsomes after 30 mins; type: ADME, Microsome; conditions: read-out: Stability
[5] = Inhibition of mTORC2-mediated phosphorylation of AKT at serine 473 in human PC3 cells after 2 hrs and 50 mins by ELISA; type: cell-based; conditions: PC-3
How it was run: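 Compound in 0.3% DMSO was added for 2 h 50 min, followed by 10 min stimulation with 20 ng/mL EGF. After formaldehyde fixation, pAKT (S473) and total AKT were detected by chemiluminescent cell ELISA. IC50 came from pAKT normalized to total AKT, relative to DMSO control. Mean, n ≥ 2.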

[6] = target: Cytochrome P450 3A4 (Homo sapiens, UniProt P08684); test: Inhibition of CYP3A4 (unknown origin); type: ADME
[7] = Inhibition of mTORC1 (unknown origin)-mediated 4EBP1 phosphorylation after 120 mins by ELISA; design: species or system Homo sapiens
[8] = target: T1, Cytochrome P450 2C8 (Homo sapiens, UniProt P10632); test: Inhibition of CYP2C8 (unknown origin); type: ADME
T1 sequence (P10632 whole entry): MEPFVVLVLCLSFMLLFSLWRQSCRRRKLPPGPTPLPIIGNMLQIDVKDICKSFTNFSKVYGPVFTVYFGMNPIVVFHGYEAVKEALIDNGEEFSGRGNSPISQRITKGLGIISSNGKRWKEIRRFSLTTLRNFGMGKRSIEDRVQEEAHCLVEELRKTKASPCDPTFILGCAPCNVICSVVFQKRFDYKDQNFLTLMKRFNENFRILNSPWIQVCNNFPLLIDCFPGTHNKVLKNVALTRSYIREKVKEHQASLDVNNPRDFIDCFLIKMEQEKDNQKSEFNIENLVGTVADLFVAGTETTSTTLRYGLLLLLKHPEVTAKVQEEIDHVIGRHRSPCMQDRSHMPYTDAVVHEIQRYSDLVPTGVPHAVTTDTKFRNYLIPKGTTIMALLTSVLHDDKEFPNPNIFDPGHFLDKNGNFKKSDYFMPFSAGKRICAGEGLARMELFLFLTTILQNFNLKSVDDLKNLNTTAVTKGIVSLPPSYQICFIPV

[9] = target: Cytochrome P450 2C9 (Homo sapiens, UniProt P11712); test: Inhibition of CYP2C9 (unknown origin); type: ADME
[10] = Plasma concentration in mouse at 100 mg/kg, po after 4 hrs; type: ADME, organism-based; design: dose 100 mg/kg, route oral
[11] = Plasma concentration in mouse at 100 mg/kg, po after 1 hr; type: ADME, organism-based; design: dose 100 mg/kg, route oral
[12] = Apparent permeability across MDCK cells; type: ADME, cell-based, Canis lupus familiaris; conditions: dog
[13] = Kinetic solubility of the compound; type: physicochemical; conditions: read-out: Kinetic_solubility
[14] = species: Homo sapiens; test: Selectivity ratio of IC50 for PI3Kalpha (unknown origin) to IC50 for mTOR (unknown origin)

Chain of Phosphatidylinositol 4,5-bisphosphate 3-kinase catalytic subunit alpha isoform (P42336 whole entry, canonical isoform): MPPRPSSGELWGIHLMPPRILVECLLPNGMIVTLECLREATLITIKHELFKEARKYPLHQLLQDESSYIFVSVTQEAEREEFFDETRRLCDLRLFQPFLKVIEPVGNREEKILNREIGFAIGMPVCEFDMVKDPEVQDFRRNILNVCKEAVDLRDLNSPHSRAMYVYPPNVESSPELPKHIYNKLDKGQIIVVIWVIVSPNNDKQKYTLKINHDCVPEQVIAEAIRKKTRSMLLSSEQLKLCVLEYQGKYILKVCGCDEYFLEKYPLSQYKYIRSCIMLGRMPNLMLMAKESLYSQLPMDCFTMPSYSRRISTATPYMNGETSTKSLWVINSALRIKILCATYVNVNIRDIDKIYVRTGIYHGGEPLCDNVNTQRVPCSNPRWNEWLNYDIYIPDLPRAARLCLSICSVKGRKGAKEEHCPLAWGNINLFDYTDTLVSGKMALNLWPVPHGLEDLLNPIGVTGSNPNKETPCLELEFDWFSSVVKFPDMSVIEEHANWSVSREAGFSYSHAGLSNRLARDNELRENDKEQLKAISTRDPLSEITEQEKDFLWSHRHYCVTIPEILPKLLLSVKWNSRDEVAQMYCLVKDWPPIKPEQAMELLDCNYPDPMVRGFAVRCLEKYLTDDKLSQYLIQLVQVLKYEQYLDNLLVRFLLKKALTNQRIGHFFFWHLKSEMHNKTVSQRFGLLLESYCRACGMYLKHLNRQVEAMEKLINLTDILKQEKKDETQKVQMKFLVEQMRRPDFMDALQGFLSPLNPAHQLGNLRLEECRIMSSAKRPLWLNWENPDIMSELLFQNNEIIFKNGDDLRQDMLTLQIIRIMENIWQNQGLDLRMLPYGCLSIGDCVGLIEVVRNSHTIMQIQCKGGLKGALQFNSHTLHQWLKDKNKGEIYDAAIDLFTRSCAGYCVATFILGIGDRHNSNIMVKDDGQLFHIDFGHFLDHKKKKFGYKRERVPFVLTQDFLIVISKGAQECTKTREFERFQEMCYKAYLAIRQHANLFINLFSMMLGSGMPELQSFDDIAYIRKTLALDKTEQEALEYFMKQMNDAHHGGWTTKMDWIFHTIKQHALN
Chain of Cytochrome P450 3A4 (P08684 whole entry): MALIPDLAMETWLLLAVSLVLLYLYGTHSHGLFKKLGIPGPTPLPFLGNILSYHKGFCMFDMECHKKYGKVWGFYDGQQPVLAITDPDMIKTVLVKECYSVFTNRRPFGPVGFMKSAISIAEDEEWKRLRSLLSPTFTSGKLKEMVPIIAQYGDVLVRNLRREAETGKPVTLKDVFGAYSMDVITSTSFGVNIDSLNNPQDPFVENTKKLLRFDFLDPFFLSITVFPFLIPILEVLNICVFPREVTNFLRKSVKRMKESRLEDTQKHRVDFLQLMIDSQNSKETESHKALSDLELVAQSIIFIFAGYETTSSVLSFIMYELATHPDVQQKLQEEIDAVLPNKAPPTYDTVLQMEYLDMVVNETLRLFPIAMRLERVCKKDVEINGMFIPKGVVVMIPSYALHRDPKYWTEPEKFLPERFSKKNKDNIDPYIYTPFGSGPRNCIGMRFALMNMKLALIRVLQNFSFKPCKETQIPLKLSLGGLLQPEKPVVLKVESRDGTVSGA
Chain of Cytochrome P450 2C9 (P11712 whole entry): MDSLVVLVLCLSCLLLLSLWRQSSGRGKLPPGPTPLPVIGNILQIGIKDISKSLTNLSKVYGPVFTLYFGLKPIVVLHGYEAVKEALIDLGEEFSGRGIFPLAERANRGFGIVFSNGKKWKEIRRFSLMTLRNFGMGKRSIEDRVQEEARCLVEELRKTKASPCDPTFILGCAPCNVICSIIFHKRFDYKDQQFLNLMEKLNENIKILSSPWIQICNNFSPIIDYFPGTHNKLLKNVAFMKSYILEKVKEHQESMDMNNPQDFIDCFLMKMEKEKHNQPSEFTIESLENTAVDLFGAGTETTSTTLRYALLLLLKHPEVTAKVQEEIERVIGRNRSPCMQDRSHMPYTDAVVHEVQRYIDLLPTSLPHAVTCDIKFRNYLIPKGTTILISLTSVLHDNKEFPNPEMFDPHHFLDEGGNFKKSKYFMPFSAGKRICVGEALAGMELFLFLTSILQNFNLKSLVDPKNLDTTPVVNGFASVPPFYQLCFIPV
Chain of Cytochrome P450 2D6 (P10635 whole entry): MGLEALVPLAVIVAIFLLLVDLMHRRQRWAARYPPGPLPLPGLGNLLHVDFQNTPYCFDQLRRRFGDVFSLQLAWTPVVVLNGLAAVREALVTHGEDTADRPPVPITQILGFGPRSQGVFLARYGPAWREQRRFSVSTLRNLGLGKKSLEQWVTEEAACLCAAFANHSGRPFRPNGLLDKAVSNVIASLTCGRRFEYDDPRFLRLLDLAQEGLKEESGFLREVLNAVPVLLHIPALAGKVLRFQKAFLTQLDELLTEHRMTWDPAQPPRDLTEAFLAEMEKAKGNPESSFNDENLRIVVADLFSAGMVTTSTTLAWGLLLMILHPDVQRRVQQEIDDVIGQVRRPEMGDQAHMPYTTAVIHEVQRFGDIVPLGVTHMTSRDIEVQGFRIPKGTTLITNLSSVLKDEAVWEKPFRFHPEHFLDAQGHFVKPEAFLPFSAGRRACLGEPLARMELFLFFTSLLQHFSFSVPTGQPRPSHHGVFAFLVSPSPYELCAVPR

Row | INH [1] | pIC50 [2] | pIC50 [3] | remaining at 0.5 h [4] | pIC50 [5] | INH [6] | pIC50 [7] | INH [8] | INH [9] | concentration at 4 h [10] | concentration at 1 h [11] | Papp [12] | solubility kinetic [13] | Ratio IC50 [14] | SMILES
1 | 11.5 µM | 6.82 | < 5.52 | 59% | 6.56 | 2.6 µM | 8.54 | 3.1 µM | 2.2 µM | – | – | – | – | – | CCc1c(C(=O)N2CCOc3ccc(-c4ccc5nc[nH]c5c4)cc3C2)ccc(S(C)(=O)=O)c1F
2 | – | – | < 5.52 | – | – | – | 6.69 | – | – | – | – | – | – | – | CCNc1cc(S(C)(=O)=O)ccc1C(=O)N1CCOc2ccc(-c3ccc4nc[nH]c4c3)cc2C1
3 | – | 5.93 | < 5.52 | 87% | 5.48 | – | 7.55 | – | – | – | – | – | – | – | CCCc1cc(S(C)(=O)=O)ccc1C(=O)N1CCOc2ccc(-c3ccc4nc[nH]c4c3)cc2C1
4 | 9.2 µM | 6.47 | 6.15 | 58% | 5.97 | 3.5 µM | 7.63 | 5.4 µM | 9 µM | – | – | – | – | – | CS(=O)(=O)c1ccc(C(=O)N2CCOc3ccc(-c4ccc5nc[nH]c5c4)cc3C2)c(Cl)c1
5 | – | – | < 5.00 | – | – | – | < 5.00 | – | – | – | – | – | – | – | c1ccc2ncc(-c3ccc4c(c3)CNCCO4)cc2c1
6 | > 20 µM | 6.63 | < 5.52 | 50% | 6.16 | 2 µM | 8.28 | 5.6 µM | 5.4 µM | – | – | – | – | – | CCc1cc(S(C)(=O)=O)ccc1C(=O)N1CCOc2ccc(-c3ccc4nc[nH]c4c3)cc2C1
7 | – | 6.62 | 7.05 | 50% | – | – | 9.30 | – | – | 200 nM | 1000 nM | – | – | – | Cc1nc2ccc(-c3ccc4c(c3)CN(C(=O)c3ccc(C(=O)C(F)(F)F)cc3)CCO4)cc2[nH]1
8 | 2.3 µM | 6.35 | 5.96 | 64% | 6.09 | 2.8 µM | 8.46 | 1.6 µM | 1.1 µM | – | – | 4.2 ×10⁻⁶ cm/s | – | – | CNS(=O)(=O)c1ccc(C(=O)N2CCOc3ccc(-c4ccc5nc[nH]c5c4)cc3C2)cc1
9 | – | – | 5.50 | – | – | – | 6.70 | – | – | – | – | – | – | – | O=C(c1ccccc1)N1CCOc2ccc(-c3cnc4ccccc4c3)cc2C1
10 | – | – | 6.62 | – | – | – | 6.94 | – | – | – | – | – | – | – | CC(=O)Nc1cccc(-c2ccc3c(c2)CN(C(=O)c2ccc(C(=O)C(F)(F)F)cc2)CCO3)c1
11 | – | – | < 5.00 | – | – | – | < 5.00 | – | – | – | – | – | – | – | O=C(c1ccc(C(=O)C(F)(F)F)cc1)N1CCOc2ccccc2C1
12 | 9.3 µM | 6.37 | < 5.52 | 51% | 6.00 | 4.1 µM | 8.24 | 5.4 µM | 2.9 µM | – | – | – | – | – | Cc1cc(S(C)(=O)=O)ccc1C(=O)N1CCOc2ccc(-c3ccc4nc[nH]c4c3)cc2C1
13 | – | 6.17 | 6.59 | 60% | – | – | 8.46 | – | – | – | – | – | – | – | O=C(c1ccc(C(=O)C(F)(F)F)cc1)N1CCOc2ccc(-c3ccc4cn[nH]c4c3)cc2C1
14 | 4.3 µM | 5.74 | 6.12 | 64% | 5.78 | 6.3 µM | 8.54 | 13.9 µM | 1.3 µM | – | – | 4.2 ×10⁻⁶ cm/s | – | – | NS(=O)(=O)c1ccc(C(=O)N2CCOc3ccc(-c4ccc5nc[nH]c5c4)cc3C2)cc1
15 | 9.2 µM | 6.46 | 6.16 | 45% | 6.34 | 3 µM | 8.28 | 3.4 µM | 4.2 µM | – | – | – | – | – | CS(=O)(=O)c1ccc(C(=O)N2CCOc3ccc(-c4ccc5nc[nH]c5c4)cc3C2)c(Br)c1
16 | 9.6 µM | 6.48 | 5.63 | 94% | 6.36 | 3.4 µM | 8.85 | 3.4 µM | 6.4 µM | – | – | – | – | – | Cc1c(C(=O)N2CCOc3ccc(-c4ccc5nc[nH]c5c4)cc3C2)ccc(S(C)(=O)=O)c1F
17 | 4 µM | 6.82 | 7.05 | 49% | – | 2.3 µM | 8.64 | 6.2 µM | 0.8 µM | 400 nM | 1500 nM | 0.98 ×10⁻⁶ cm/s | < 1 µM | – | O=C(c1ccc(C(=O)C(F)(F)F)cc1)N1CCOc2ccc(-c3ccc4nc[nH]c4c3)cc2C1
18 | – | 6.23 | 6.34 | 68% | 5.91 | – | 8.18 | – | – | – | – | – | – | – | Cc1cc(C(=O)N2CCOc3ccc(-c4ccc5nc[nH]c5c4)cc3C2)ccc1S(C)(=O)=O
19 | > 20 µM | 5.93 | 5.54 | 100% | 5.71 | > 20 µM | 7.89 | > 20 µM | 18.8 µM | – | – | – | – | – | CS(=O)(=O)c1ccc(C(=O)N2CCOc3ccc(-c4ccc(N)nc4)cc3C2)cc1
20 | 3.1 µM | 6.51 | 5.96 | 74% | 6.17 | 1.9 µM | 8.46 | 3.6 µM | 1.6 µM | – | – | – | – | – | O=C(c1ccc(C(F)(F)F)cc1)N1CCOc2ccc(-c3ccc4nc[nH]c4c3)cc2C1
21 | – | – | 5.83 | – | – | – | 7.13 | – | – | – | – | – | – | – | O=C(c1ccc(C(=O)C(F)(F)F)cc1)N1CCOc2ccc(-c3ccc4ccccc4c3)cc2C1
22 | 8.1 µM | 6.47 | 6.17 | 82% | 6.09 | 3.8 µM | 8.36 | > 20 µM | 3 µM | 1000 nM | 7800 nM | – | – | – | CS(=O)(=O)c1ccc(C(=O)N2CCOc3ccc(-c4ccc5nc[nH]c5c4)cc3C2)cc1
23 | – | – | 5.95 | – | – | – | 7.14 | – | – | – | – | – | – | – | O=C(c1ccc(C(=O)C(F)(F)F)cc1)N1CCOc2ccc(-c3cccnc3)cc2C1
24 | – | – | 5.74 | – | – | – | 7.85 | – | – | – | – | – | – | – | CC(=O)c1ccc(C(=O)N2CCOc3ccc(-c4ccc5cn[nH]c5c4)cc3C2)cc1
25 | – | 6.14 | 5.98 | 3% | – | – | 7.53 | – | – | – | – | – | – | – | O=C(c1ccc(C(=O)C(F)(F)F)cc1)N1CCOc2ccc(-c3cn[nH]c3)cc2C1
26 | 3.3 µM | 6.46 | 5.66 | 72% | 5.97 | 2.2 µM | 8.44 | 5 µM | 1.7 µM | – | – | – | – | – | CCS(=O)(=O)c1ccc(C(=O)N2CCOc3ccc(-c4ccc5nc[nH]c5c4)cc3C2)cc1
27 | – | 6.30 | 6.86 | 23% | – | – | 8.37 | – | – | – | – | – | – | – | O=C(c1ccc(C(=O)C(F)(F)F)cc1)N1CCOc2ccc(-c3ccc4[nH]ncc4c3)cc2C1
28 | – | – | 5.64 | – | – | – | 6.92 | – | – | – | – | – | – | – | O=C(c1ccc(C(=O)C(F)(F)F)cc1)N1CCOc2ccc(-c3ccccc3)cc2C1
29 | – | – | 5.61 | – | – | – | 6.47 | – | – | – | – | – | – | – | CC(=O)c1ccc(C(=O)N2CCOc3ccc(-c4ccc5cnn(C)c5c4)cc3C2)cc1
30 | – | – | 6.40 | – | – | – | 7.02 | – | – | – | – | 1.69 ×10⁻⁶ cm/s | 40.1 µM (≈ 19.1 µg/mL) | 4 | O=C(c1ccc(C(=O)C(F)(F)F)cc1)N1CCOc2ccc(-c3cnc4ccccc4c3)cc2C1
